Laboratory results as given in ChEMBL document CHEMBL1687733, “Topoisomerase I gene mutations at F270 in the large subunit and N184 in the small subunit contribute to the resistance mechanism of the unicellular parasite Leishmania donovani towards 3,3'-diindolylmethane” (Antimicrob Agents Chemother, 2009).
Residue numbers refer to the chain shown, from its start. Calls of active or inactive are those of the source.

What was measured:
[1] = test system: T1, DNA topoisomerase type IB small subunit (Leishmania donovani (strain BPK282A1)), E9B7X3 [N184S]; test: Effect on recombinant drug-resistant Leishmania donovani LdDR50 topoisomerase 1b small subunit N184S mutant-mediated cleavage of 25-mer duplex oligonucleotide at 20 uM after 30 mins by PAGE analysis
T1 sequence (whole entry): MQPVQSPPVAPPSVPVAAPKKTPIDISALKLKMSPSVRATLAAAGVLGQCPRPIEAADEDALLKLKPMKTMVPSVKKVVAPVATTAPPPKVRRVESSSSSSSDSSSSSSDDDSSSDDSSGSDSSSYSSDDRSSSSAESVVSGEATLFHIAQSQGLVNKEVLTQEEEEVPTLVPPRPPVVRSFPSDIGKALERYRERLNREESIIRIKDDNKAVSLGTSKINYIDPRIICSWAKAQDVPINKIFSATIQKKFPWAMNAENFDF
Outline: (§1)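 5′-32P-labelled 25-mer duplex (10 nM) incubated with reconstituted mutant enzyme (0.2 μM, 20-fold molar excess) and DIM 5–20 μM for 30 min (Methods 37°C; legend 23°C). Stopped with SDS, trypsin-treated, resolved on 12% denaturing polyacrylamide-urea gel; cleaved 12-mer detected by autoradiography.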

[2] = Binding affinity to Leishmania donovani large subunit of topoisomerase 1b
[3] = test system: Leishmania donovani; test: Effect on recombinant wild type Leishmania donovani AG83 topoisomerase 1b-mediated cleavage of 25-mer duplex oligonucleotide at 20 uM after 30 mins by PAGE analysis
Outline: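 The 5′-32P-labelled 25-mer duplex (10 nM) was incubated with 0.2 μM reconstituted WT His-tagged enzyme, a 20-fold molar enzyme excess. DIM was 0 or 5–20 μM, for 30 min. Reactions were stopped with SDS, trypsinised, and run on 12% denaturing polyacrylamide-urea gel with autoradiography. Read-out was the 12-mer cleaved product.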

[4] = test system: T2, DNA topoisomerase I (Leishmania donovani (strain BPK282A1)), E9BRC0 [F270L]; test: Inhibition of recombinant drug-resistant Leishmania donovani LdDR50 topoisomerase 1b large subunit F270L mutant-mediated religation of 14-mer/25-mer suicide DNA substrate at 20 uM […] by PAGE analysis
T2 sequence (whole entry): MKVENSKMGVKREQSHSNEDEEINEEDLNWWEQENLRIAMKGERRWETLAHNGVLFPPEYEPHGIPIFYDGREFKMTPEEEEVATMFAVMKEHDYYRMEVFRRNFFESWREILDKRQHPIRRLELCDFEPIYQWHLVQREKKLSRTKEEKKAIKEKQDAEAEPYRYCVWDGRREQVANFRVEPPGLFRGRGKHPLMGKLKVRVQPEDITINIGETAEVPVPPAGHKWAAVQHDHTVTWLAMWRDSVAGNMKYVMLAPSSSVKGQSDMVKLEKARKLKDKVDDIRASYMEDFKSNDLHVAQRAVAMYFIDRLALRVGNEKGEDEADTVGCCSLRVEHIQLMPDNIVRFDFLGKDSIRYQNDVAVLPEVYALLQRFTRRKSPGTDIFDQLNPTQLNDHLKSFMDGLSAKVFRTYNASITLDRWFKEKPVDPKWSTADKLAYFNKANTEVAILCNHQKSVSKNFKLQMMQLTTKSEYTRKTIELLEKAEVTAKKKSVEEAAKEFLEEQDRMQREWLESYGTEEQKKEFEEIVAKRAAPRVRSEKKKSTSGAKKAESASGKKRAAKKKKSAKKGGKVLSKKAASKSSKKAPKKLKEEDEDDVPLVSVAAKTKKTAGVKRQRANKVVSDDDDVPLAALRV

[5] = test system: Leishmania donovani; test: Antimicrobial activity against wild type Leishmania donovani AG83 transfected with drug-resistant Leishmania donovani LdDR50 topoisomerase 1 wild type large subunit and N184S mutant in small subunit assessed as inhibition of parasite growth at 20 uM after 24 hrs by MTT assay; format: functional; settings: AG83, 24 h
Outline: (§2)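 WT promastigotes transfected by electroporation with mutant large-subunit (pXG-HYG, hygromycin selection) and/or small-subunit (pXG-GFP2+, G418 selection) topoisomerase I genes. Grown with DIM 1–20 μM for 24 h; MTT read-out, growth as % of optical density of untreated WT parasites.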

[6] = test system: Leishmania donovani; test: Antimicrobial activity against wild type Leishmania donovani AG83 transfected with drug-resistant Leishmania donovani LdDR50 topoisomerase 1 F270L, K430N mutant in large subunit assessed as inhibition of parasite growth at 20 uM after 24 hrs by MTT assay; format: functional; settings: AG83, 24 h; outline: as §2
[7] = test system: Leishmania donovani; test: Inhibition of recombinant drug-resistant Leishmania donovani LdDR50 topoisomerase 1b-mediated relaxation of supercoiled pBluescript SK(+) DNA at up to 50 uM after 30 mins using ethidium bromide staining
Outline: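 Reconstituted recombinant enzyme (30 fmol) with 90 fmol supercoiled pBluescript SK(+) DNA (3:1 DNA:enzyme), 30 min at 37°C with DIM (1–50 μM for fully mutant enzyme; 10 μM for single-site mutants); 4% DMSO vehicle control. Products on 1% agarose, ethidium bromide (0.5 μg/ml) stained; supercoiled monomer band quantified.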

[8] = Binding affinity to recombinant drug-resistant Leishmania donovani LdDR50 topoisomerase 1b after 24 hrs by equilibrium dialysis method
Outline: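 Recombinant His-tagged subunits expressed in E. coli BL21(DE3) pLysS, purified on Ni-NTA then phosphocellulose, reconstituted 1:1. Enzyme 200 μM with DIM 1–20 μM in 20 mM Tris-HCl pH 7.5, 50 mM NaCl, 10 mM MgCl2 for 30 min at 37°C, then dialysed (12–14 kDa cutoff) 24 h at 25°C. Free DIM measured by absorbance (ε 6.6 × 10^4 M−1); KD from saturation plot.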

[9] = test system: T3, DNA topoisomerase I (Leishmania donovani (strain BPK282A1)), E9BRC0 [K430N]; test: Effect on recombinant drug-resistant Leishmania donovani LdDR50 topoisomerase 1b large subunit K430N mutant-mediated cleavage of 25-mer duplex oligonucleotide at 20 uM after 30 mins by PAGE analysis; outline: as §1
T3 sequence (whole entry): T2 sequence (whole entry) with L270F, K430N

c1ccc2c(Cc3c[nH]c4ccccc34)c[nH]c2c1 [ARUNDINE]
Activity [1]: Active
Kd [2]: 0.428 µM
Activity [3]: Active
inhibition [4]: inactive
inhibition at 20 µM [5]: 91%
inhibition at 20 µM [6]: 34%
inhibition [7]: inactive
Kd [8]: 240 µM
Activity [9]: Active
